# Test results from ChEMBL document CHEMBL2413013, “Triplex-forming ability of oligonucleotides containing 1-aryl-1,2,3-triazole nucleobases linked via a two atom-length spacer” (Bioorg Med Chem, 2013).
# Experiments:
# [1] = Binding affinity to hairpin double stranded DNA CG base pair in sodium cacodylate buffer at pH 6.8 assessed as triplex-forming ability measuring melting temperature after by UV melting experiment
# Method in brief: (§1)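 TFO and hairpin dsDNA target, each strand at 1.89 μM final, in 10 mM sodium cacodylate (pH 6.8) with 100 mM KCl and 50 mM MgCl₂. Annealed in boiling water, then cooled slowly to 5 °C. Melting was followed at 260 nm from 5 to 90 °C at 0.5 °C/min. Tm was taken by the two-point average method, mean of three independent runs.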
# [2] = Binding affinity to hairpin double stranded DNA AT base pair in sodium cacodylate buffer at pH 6.8 assessed as triplex-forming ability measuring melting temperature after by UV melting experiment; method in brief: as §1
# [3] = Binding affinity to hairpin double stranded DNA TA base pair in sodium cacodylate buffer at pH 6.8 assessed as triplex-forming ability measuring melting temperature after by UV melting experiment; method in brief: as §1
# [4] = Binding affinity to hairpin double stranded DNA GC base pair in sodium cacodylate buffer at pH 6.8 assessed as triplex-forming ability measuring melting temperature after by UV melting experiment; method in brief: as §1
SMILES,Tm [1] [°C],Tm [2] [°C],Tm [3] [°C],Tm [4] [°C]
Cc1cn([C@H]2C[C@H](O[PH](OCCC#N)(OC[C@H]3O[C@@H](n4cc(C)c(=O)[nH]c4=O)C[C@@H]3O[PH](OCCC#N)(OC[C@H]3O[C@@H](n4cc(C)c(=O)[nH]c4=O)C[C@@H]3O[PH](OCCC#N)(OC[C@H]3O[C@@H](n4cc(C)c(=O)[nH]c4=O)C[C@@H]3O[PH](OCCC#N)(OC[C@H]3O[C@@H](n4cc(C)c(=O)[nH]c4=O)C[C@@H]3O[PH](OCCC#N)(OC(C)[C@H]3O[C@@H](n4ccc(N)nc4=O)C[C@@H]3O[PH](OCCC#N)(OC[C@H]3O[C@@H](n4cc(C)c(=O)[nH]c4=O)C[C@@H]3O[PH](OCCC#N)(OC[C@H]3O[C@@H](CCc4cn(-c5cccc(CO)c5)nn4)C[C@@H]3OP(=O)(O)OC[C@H]3O[C@@H](n4cc(C)c(=O)[nH]c4=O)C[C@@H]3O[PH](OCCC#N)(OC(C)[C@H]3O[C@@H](n4ccc(N)nc4=O)C[C@@H]3O[PH](OCCC#N)(OC[C@H]3O[C@@H](n4cc(C)c(=O)[nH]c4=O)C[C@@H]3O[PH](OCCC#N)(OC(C)[C@H]3O[C@@H](n4ccc(N)nc4=O)C[C@@H]3O[PH](OCCC#N)(OC[C@H]3O[C@@H](n4cc(C)c(=O)[nH]c4=O)C[C@@H]3O[PH](OCCC#N)(OC(C)[C@H]3O[C@@H](n4ccc(N)nc4=O)C[C@@H]3O[PH](OCCC#N)(OC[C@H]3O[C@@H](n4cc(C)c(=O)[nH]c4=O)C[C@@H]3O)N(C(C)C)C(C)C)N(C(C)C)C(C)C)N(C(C)C)C(C)C)N(C(C)C)C(C)C)N(C(C)C)C(C)C)N(C(C)C)C(C)C)N(C(C)C)C(C)C)N(C(C)C)C(C)C)N(C(C)C)C(C)C)N(C(C)C)C(C)C)N(C(C)C)C(C)C)N(C(C)C)C(C)C)N(C(C)C)C(C)C)[C@@H](CO)O2)c(=O)[nH]c1=O (stereo not given in full),23,19,23,20
Cc1cn([C@H]2C[C@H](O[PH](OCCC#N)(OC[C@H]3O[C@@H](n4cc(C)c(=O)[nH]c4=O)C[C@@H]3O[PH](OCCC#N)(OC[C@H]3O[C@@H](n4cc(C)c(=O)[nH]c4=O)C[C@@H]3O[PH](OCCC#N)(OC[C@H]3O[C@@H](n4cc(C)c(=O)[nH]c4=O)C[C@@H]3O[PH](OCCC#N)(OC[C@H]3O[C@@H](n4cc(C)c(=O)[nH]c4=O)C[C@@H]3O[PH](OCCC#N)(OC(C)[C@H]3O[C@@H](n4ccc(N)nc4=O)C[C@@H]3O[PH](OCCC#N)(OC[C@H]3O[C@@H](n4cc(C)c(=O)[nH]c4=O)C[C@@H]3O[PH](OCCC#N)(OC[C@H]3O[C@@H](CCc4cn(-c5ccccc5O)nn4)C[C@@H]3OP(=O)(O)OC[C@H]3O[C@@H](n4cc(C)c(=O)[nH]c4=O)C[C@@H]3O[PH](OCCC#N)(OC(C)[C@H]3O[C@@H](n4ccc(N)nc4=O)C[C@@H]3O[PH](OCCC#N)(OC[C@H]3O[C@@H](n4cc(C)c(=O)[nH]c4=O)C[C@@H]3O[PH](OCCC#N)(OC(C)[C@H]3O[C@@H](n4ccc(N)nc4=O)C[C@@H]3O[PH](OCCC#N)(OC[C@H]3O[C@@H](n4cc(C)c(=O)[nH]c4=O)C[C@@H]3O[PH](OCCC#N)(OC(C)[C@H]3O[C@@H](n4ccc(N)nc4=O)C[C@@H]3O[PH](OCCC#N)(OC[C@H]3O[C@@H](n4cc(C)c(=O)[nH]c4=O)C[C@@H]3O)N(C(C)C)C(C)C)N(C(C)C)C(C)C)N(C(C)C)C(C)C)N(C(C)C)C(C)C)N(C(C)C)C(C)C)N(C(C)C)C(C)C)N(C(C)C)C(C)C)N(C(C)C)C(C)C)N(C(C)C)C(C)C)N(C(C)C)C(C)C)N(C(C)C)C(C)C)N(C(C)C)C(C)C)N(C(C)C)C(C)C)[C@@H](CO)O2)c(=O)[nH]c1=O (stereo not given in full),22,20,18,19
Cc1cn([C@H]2C[C@H](O[PH](OCCC#N)(OC[C@H]3O[C@@H](n4cc(C)c(=O)[nH]c4=O)C[C@@H]3O[PH](OCCC#N)(OC[C@H]3O[C@@H](n4cc(C)c(=O)[nH]c4=O)C[C@@H]3O[PH](OCCC#N)(OC[C@H]3O[C@@H](n4cc(C)c(=O)[nH]c4=O)C[C@@H]3O[PH](OCCC#N)(OC[C@H]3O[C@@H](n4cc(C)c(=O)[nH]c4=O)C[C@@H]3O[PH](OCCC#N)(OC(C)[C@H]3O[C@@H](n4ccc(N)nc4=O)C[C@@H]3O[PH](OCCC#N)(OC[C@H]3O[C@@H](n4cc(C)c(=O)[nH]c4=O)C[C@@H]3O[PH](OCCC#N)(OC[C@H]3O[C@@H](OCc4cn(-c5ccc(CO)cc5)nn4)C[C@@H]3OP(=O)(O)OC[C@H]3O[C@@H](n4cc(C)c(=O)[nH]c4=O)C[C@@H]3O[PH](OCCC#N)(OC(C)[C@H]3O[C@@H](n4ccc(N)nc4=O)C[C@@H]3O[PH](OCCC#N)(OC[C@H]3O[C@@H](n4cc(C)c(=O)[nH]c4=O)C[C@@H]3O[PH](OCCC#N)(OC(C)[C@H]3O[C@@H](n4ccc(N)nc4=O)C[C@@H]3O[PH](OCCC#N)(OC[C@H]3O[C@@H](n4cc(C)c(=O)[nH]c4=O)C[C@@H]3O[PH](OCCC#N)(OC(C)[C@H]3O[C@@H](n4ccc(N)nc4=O)C[C@@H]3O[PH](OCCC#N)(OC[C@H]3O[C@@H](n4cc(C)c(=O)[nH]c4=O)C[C@@H]3O)N(C(C)C)C(C)C)N(C(C)C)C(C)C)N(C(C)C)C(C)C)N(C(C)C)C(C)C)N(C(C)C)C(C)C)N(C(C)C)C(C)C)N(C(C)C)C(C)C)N(C(C)C)C(C)C)N(C(C)C)C(C)C)N(C(C)C)C(C)C)N(C(C)C)C(C)C)N(C(C)C)C(C)C)N(C(C)C)C(C)C)[C@@H](CO)O2)c(=O)[nH]c1=O (stereo not given in full),22,19,19,19
CC1=CN([C@H]2C[C@H](O[PH](OCCC#N)(OC(C)[C@H]3O[C@@H](n4ccc(N)nc4=O)C[C@@H]3O[PH](OCCC#N)(OC[C@H]3O[C@@H](n4cc(C)c(=O)[nH]c4=O)C[C@@H]3O[PH](OCCC#N)(OC(C)[C@H]3O[C@@H](n4ccc(N)nc4=O)C[C@@H]3O[PH](OCCC#N)(OC[C@H]3O[C@@H](n4cc(C)c(=O)[nH]c4=O)C[C@@H]3O)N(C(C)C)C(C)C)N(C(C)C)C(C)C)N(C(C)C)C(C)C)N(C(C)C)C(C)C)[C@@H](CO[PH](OCCC#N)(O[C@H]3C[C@H](n4ccc(N)nc4=O)O[C@@H]3C(C)O[PH](OCCC#N)(O[C@H]3C[C@H](n4cc(C)c(=O)[nH]c4=O)O[C@@H]3COP(=O)(O)O[C@H]3C[C@H](OCc4cn(-c5ccccc5)nn4)O[C@@H]3CO[PH](OCCC#N)(O[C@H]3C[C@H](n4cc(C)c(=O)[nH]c4=O)O[C@@H]3CO[PH](OCCC#N)(O[C@H]3C[C@H](n4ccc(N)nc4=O)O[C@@H]3C(C)O[PH](OCCC#N)(O[C@H]3C[C@H](n4cc(C)c(=O)[nH]c4=O)O[C@@H]3CO[PH](OCCC#N)(O[C@H]3C[C@H](n4cc(C)c(=O)[nH]c4=O)O[C@@H]3CO[PH](OCCC#N)(O[C@H]3C[C@H](n4cc(C)c(=O)[nH]c4=O)O[C@@H]3CO[PH](OCCC#N)(O[C@H]3C[C@H](n4cc(C)c(=O)[nH]c4=O)O[C@@H]3CO[PH](OCCC#N)(O[C@H]3C[C@H](n4cc(C)c(=O)[nH]c4=O)O[C@@H]3CO)N(C(C)C)C(C)C)N(C(C)C)C(C)C)N(C(C)C)C(C)C)N(C(C)C)C(C)C)N(C(C)C)C(C)C)N(C(C)C)C(C)C)N(C(C)C)C(C)C)N(C(C)C)C(C)C)N(C(C)C)C(C)C)O2)[C@@H](O)NC1=O (stereo not given in full),22,20,20,22
Cc1cn([C@H]2C[C@H](O[PH](OCCC#N)(OC[C@H]3O[C@@H](n4cc(C)c(=O)[nH]c4=O)C[C@@H]3O[PH](OCCC#N)(OC[C@H]3O[C@@H](n4cc(C)c(=O)[nH]c4=O)C[C@@H]3O[PH](OCCC#N)(OC[C@H]3O[C@@H](n4cc(C)c(=O)[nH]c4=O)C[C@@H]3O[PH](OCCC#N)(OC[C@H]3O[C@@H](n4cc(C)c(=O)[nH]c4=O)C[C@@H]3O[PH](OCCC#N)(OC(C)[C@H]3O[C@@H](n4ccc(N)nc4=O)C[C@@H]3O[PH](OCCC#N)(OC[C@H]3O[C@@H](n4cc(C)c(=O)[nH]c4=O)C[C@@H]3O[PH](OCCC#N)(OC[C@H]3O[C@@H](CCc4cn(-c5cccc(NC(N)=O)c5)nn4)C[C@@H]3OP(=O)(O)OC[C@H]3O[C@@H](n4cc(C)c(=O)[nH]c4=O)C[C@@H]3O[PH](OCCC#N)(OC(C)[C@H]3O[C@@H](n4ccc(N)nc4=O)C[C@@H]3O[PH](OCCC#N)(OC[C@H]3O[C@@H](n4cc(C)c(=O)[nH]c4=O)C[C@@H]3O[PH](OCCC#N)(OC(C)[C@H]3O[C@@H](n4ccc(N)nc4=O)C[C@@H]3O[PH](OCCC#N)(OC[C@H]3O[C@@H](n4cc(C)c(=O)[nH]c4=O)C[C@@H]3O[PH](OCCC#N)(OC(C)[C@H]3O[C@@H](n4ccc(N)nc4=O)C[C@@H]3O[PH](OCCC#N)(OC[C@H]3O[C@@H](n4cc(C)c(=O)[nH]c4=O)C[C@@H]3O)N(C(C)C)C(C)C)N(C(C)C)C(C)C)N(C(C)C)C(C)C)N(C(C)C)C(C)C)N(C(C)C)C(C)C)N(C(C)C)C(C)C)N(C(C)C)C(C)C)N(C(C)C)C(C)C)N(C(C)C)C(C)C)N(C(C)C)C(C)C)N(C(C)C)C(C)C)N(C(C)C)C(C)C)N(C(C)C)C(C)C)[C@@H](CO)O2)c(=O)[nH]c1=O (stereo not given in full),27,23,28,23
